Assay outcomes (PubChem BioAssay)
Only some compounds are listed: those with a hit (about 2.9% of all), similar ones and a draw of the others.
CAL PDZ FP-1: blocks peptide binding to human CAL PDZ domain; Q9HD26; purified CAL PDZ, TMR-peptide fluorescence polarization, 1 h; inhibition, % at 20 µM; 330,000 tested, 0.02% active; AID 504414;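 active = highest replicate inhibition of at least 40%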;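 note: plate controls were DMSO neutral control wells for no effect and unlabeled competitor peptide control wells for full effect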
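Test system: tagged CAL PDZ domain / Buffer or medium: sodium phosphate/NaCl buffer pH 7.4 with TCEP, IgG, Thesit / Reagent: TMR-labelled reporter peptide T*-PRC34 bound in PDZ groove / Compound dosing: single point, 20 µM / Schedule: 1 h incubation at room temperature before polarization reading / Technique: fluorescence polarization (mP) / Benchmarks: unlabelled peptide, DMSO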
SIRT5 inh: blocks human SIRT5 desuccinylation of peptide. AID 652115. Purified SirT5, succinyl-peptide AMC, trypsin-coupled fluorescence. 330,000 tested, 1.1% active. inhibition, % at 15 µM; in the data active = inhibition above about 15%
Target sequence (Q9NXA8 whole entry, looked up): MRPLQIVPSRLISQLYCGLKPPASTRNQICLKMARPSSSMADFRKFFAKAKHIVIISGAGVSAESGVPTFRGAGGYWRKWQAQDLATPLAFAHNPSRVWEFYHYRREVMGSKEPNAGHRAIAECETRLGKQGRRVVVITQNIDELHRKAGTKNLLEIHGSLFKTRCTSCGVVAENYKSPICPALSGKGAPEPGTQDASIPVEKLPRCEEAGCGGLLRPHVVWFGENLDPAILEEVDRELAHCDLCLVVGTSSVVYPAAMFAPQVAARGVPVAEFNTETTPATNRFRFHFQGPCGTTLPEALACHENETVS
S100A4 inh HTS: blocks human S100A4 binding to myosin IIA peptide; P26447; S100A4/TAMRA-MyoIIA peptide fluorescence polarization; inhibition, % at 10.7 µM; 360,000 tested, 0.14% active;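 active = mean inhibition of at least 70% across replicates, with every replicate also reaching that level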
Target sequence (P26447 whole entry, looked up): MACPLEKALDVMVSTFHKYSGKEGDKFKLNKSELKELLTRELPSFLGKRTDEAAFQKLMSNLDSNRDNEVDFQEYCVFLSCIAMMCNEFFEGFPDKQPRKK
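Test system: S100A4 monomer protein; Medium: HEPES pH 7.2 with CaCl2, KCl, NaCl, DTT, Triton; Probe or stimulus: TAMRA-labelled myosin IIA heavy-chain peptide probe, 5 nM; Doses: one dose per compound; Times: polarization read 5 min after assay mix addition, stable 5–60 min; Benchmarks: neutral control DMSO, positive control TFP.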
ERAP1 HTS inh: blocks human ERAP1 aminopeptidase activity. Q9NZ08. inhibition, % at 10.7 µM. 340,000 tested, 0.15% active. recombinant ERAP1, Leu-AMC fluorescence, 60 min;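 active = mean replicate inhibition of at least 30%, or all replicates individually reaching that 30% level; inactive = mean below 30% and not every replicate reaching it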;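 note: 0% = neutral control wells and 100% = L-leucinethiol positive control wells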
CAL PDZ FP-2: inhibitors of human CAL PDZ peptide binding; 300,000 tested, 0.92% active; inhibition, % at 24.9 µM; purified CAL PDZ, TMR-peptide fluorescence polarization, 1 h; Q9HD26;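 active = mean inhibition of at least 30% with at least half of replicates also reaching 30%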;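 note: 0% = DMSO neutral control and 100% = excess unlabeled competitor peptide PRC23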
DENV2 CPE: protects cells from dengue virus 2 cytopathic effect; DENV2-infected cells, cytopathic effect rescue, plate reader; CPE inhibition, % at 9.99 µM; 350,000 tested, 1.7% active; AID 651640; in the data active = CPE inhibition above about 20%, passing the limit was not always enough; tested in BHK-21 cells;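 note: 0% = median of neutral control wells and 100% = median of positive control wells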
The depositor's hits bear a star; x = not tested or not shown.

SMILES	CAL PDZ FP-1	SIRT5 inh	S100A4 inh HTS	ERAP1 HTS inh	CAL PDZ FP-2	DENV2 CPE
CCc1noc(C)c1C(=O)Nc1nc(-c2cccs2)cs1	-0.5	15.3*	-7.4	3.6	x	-6.2
Cc1ccc(S(=O)(=O)N(C)C[C@H]2Oc3ccc(NC(=O)CCCCCC(=O)Nc4ccccc4N)cc3C(=O)N([C@H](C)CO)C[C@@H]2C)cc1	x	3.8	6.9	2.2	x	-1.8
Cc1ccccc1N=C1Nc2ccccc2N[C@]12C[C@H]1CCC(=O)N3CC[C@@H](C2)[C@@H]13	-2.1	-3.7	4.1	1.2	-2.1	148.3*
COc1ccc2c3c([nH]c2c1)[C@@H](CO)N(C(=O)CN(C)C)CC31CN(CC2CCCC2)C1	x	-2.3	4.4	8.2	x	28.4*
CN(Cc1ccccc1F)C(=O)c1ccc(NS(=O)(=O)c2ccc3[nH]c(=O)[nH]c3c2)cc1	-2.8	30.7*	0.4	-1.3	-4.1	5.6
COc1ccc(CNc2ccc(-c3ccc(OC)cc3)nn2)cc1	1.3	x	x	x	0.9	x
Cc1noc(C)c1CSc1nc2sc(C)c(C)c2c(=O)n1C1CCCC1	-1.9	34.9*	1.8	-0.1	-1.6	x
Cc1n[nH]c2ccccc2c1=O	1.2	4.0	0.2	-2.4	0.9	9.8
Cc1noc(C)c1S(=O)(=O)Nc1ccc2c(c1)CC(=O)N([C@@H](C)CO)C[C@@H](C)[C@H](CN(C)S(=O)(=O)c1ccc(F)cc1)O2	x	2.9	5.4	0.1	x	-6.3
CCn1cc(C(=O)NCCc2ccc(Cl)cc2)c(=O)c2cc(S(=O)(=O)N(C)C)ccc21	-1.1	-5.8	1.4	-1.7	-2.3	0.8
O=S(=O)(NCc1ccc(F)cc1)c1ccccc1Br	-0.4	x	-0.2	x	-2.6	30.7*
C[C@@H]1CN([C@@H](C)CO)C(=O)c2cc(NS(=O)(=O)c3ccc(Cl)cc3)ccc2O[C@@H](C)CCCCO[C@@H]1CN(C)C(=O)CCCN(C)C	x	-5.6	-2.0	-4.2	x	20.4*
C[C@@H]1CN([C@H](C)CO)C(=O)c2ccccc2-c2ccccc2CO[C@@H]1CN(C)S(=O)(=O)c1ccccc1C#N	x	0.4	2.6	3.3	x	-6.9
C[C@@H]1CCCCO[C@@H](CN(C)C(=O)C2CCCCC2)[C@H](C)CN([C@@H](C)CO)C(=O)c2cc(NC(=O)c3ccncc3)ccc2O1	x	16.7*	-12.6	-0.3	x	-10.5
CC(C(=O)Nc1cccc(S(=O)(=O)N2CCOCC2)c1)N1CCN(C)CC1 (stereo unspecified)	-1.3	-1.2	-12.0	2.0	-1.9	15.6
COC(=O)C1C(O)=C(C=Nc2cccc3ccccc23)C(=O)CC1(C)C (stereo unspecified)	-2.2	-5.7	-0.8	2.7	59.6*	-2.6
CCC(=O)N1C[C@H](C)[C@@H](OC)CN(C)C(=O)c2ccc(NC(=O)Nc3ccc(Cl)cc3)cc2OC[C@@H]1C	x	2.3	-8.9	2.6	x	-7.3
O=C(Nc1ccc(F)cc1F)c1c(C(F)(F)F)ccnc1Oc1ccccc1	x	-3.6	-3.2	-3.8	x	4.6
N/C(=N\O)c1ccccc1-n1cccc1	0.4	-3.9	0.7	4.7	2.7	8.2
O=C(O)c1ccc(CNC(=O)c2ccccc2NC(=O)c2ccc([N+](=O)[O-])cc2)cc1	x	-3.2	-3.4	-6.1	49.5*	-1.0
O=C(Cc1cccc2ccccc12)NC(=S)Nc1cccc(C(=O)O)c1	-0.9	-1.3	0.9	-21.5	-3.6	5.5
COc1ccc(CCN2CCC(CN3C(=S)NC[C@@H]3Cc3ccccc3)CC2)cc1OC	x	0.5	-13.1	-4.9	x	93.3*
C[C@H]1CCCCO[C@H](CN(C)S(=O)(=O)c2ccc(F)cc2)[C@@H](C)CN([C@@H](C)CO)C(=O)c2cc(NS(C)(=O)=O)ccc2O1	x	3.3	5.7	0.7	x	-6.9
CC(C)NC(=O)N1CCCCN2[C@H](CO)[C@@H](c3ccc(C#CC4CC4)cc3)[C@H]2C1	x	-0.5	3.3	2.8	x	38.8*
O=C(CSc1nnc(CNC(=O)c2cccs2)o1)Nc1ccccc1C(F)(F)F	-0.7	1.2	-9.0	-5.7	103.1*	-1.5
